KCNK3 block = human KCNK3 channel inhibitors, primary screen, CHO cells, FluxOR thallium flux, B-score; 340,000 compounds, 0.84% hits; Potassium channel subfamily K member 3 (Homo sapiens), O14649; B-score at 10 µM; FluxOR fluorescence; active compounds read low;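 active = B-score under library mean minus 4 SD, starting fluorescence ratio at most library mean plus 5 SD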;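 note: more negative B-score means stronger inhibition of thallium flux through KCNK3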
Target sequence (O14649 whole entry, looked up): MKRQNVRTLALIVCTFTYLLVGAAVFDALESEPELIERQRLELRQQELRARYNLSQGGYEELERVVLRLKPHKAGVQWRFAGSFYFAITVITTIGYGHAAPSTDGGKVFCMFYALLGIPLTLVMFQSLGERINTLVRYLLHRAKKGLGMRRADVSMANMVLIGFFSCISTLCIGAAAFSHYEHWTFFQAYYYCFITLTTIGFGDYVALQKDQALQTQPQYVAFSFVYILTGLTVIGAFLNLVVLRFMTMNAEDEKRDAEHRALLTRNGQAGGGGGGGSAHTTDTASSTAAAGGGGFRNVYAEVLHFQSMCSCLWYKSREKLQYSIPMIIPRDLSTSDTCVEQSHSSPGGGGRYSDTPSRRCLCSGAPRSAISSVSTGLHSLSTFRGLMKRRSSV
KCNK9 inh = KCNK9 potassium channel inhibitors, primary screen, HEK293 cells, thallium flux; FluxOR thallium flux fluorescence; active compounds read low; B-score at 10 µM; 310,000 compounds, 1.2% hits;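 active = ratio B-score over 3 SD below the library mean, with starting fluorescence within 5 SD of its mean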;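 note: negative B-score means less thallium flux so channel inhibition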
Target sequence (Q9NPC2 whole entry, looked up): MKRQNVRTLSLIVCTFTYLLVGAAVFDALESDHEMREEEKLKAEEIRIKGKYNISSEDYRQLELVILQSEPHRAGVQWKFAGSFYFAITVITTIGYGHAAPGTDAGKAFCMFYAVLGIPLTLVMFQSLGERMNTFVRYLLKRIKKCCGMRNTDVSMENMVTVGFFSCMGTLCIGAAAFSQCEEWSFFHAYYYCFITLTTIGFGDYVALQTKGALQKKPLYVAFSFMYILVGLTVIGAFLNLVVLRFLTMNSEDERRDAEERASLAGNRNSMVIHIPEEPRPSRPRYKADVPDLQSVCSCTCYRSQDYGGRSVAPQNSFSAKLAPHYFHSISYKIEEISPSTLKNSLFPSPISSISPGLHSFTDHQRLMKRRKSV
Kir21 block = inhibitors of mouse Kir2.1 inward-rectifier potassium channel; HEK293-Kir2.1, FluxOR thallium flux fluorescence; active compounds read low; B-score at 10 µM; 310,000 compounds, 0.85% hits; AID 1672, 2009;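 active = fluorescence ratio B-score at or below minus 3 SD of library scores, with starting-brightness B-score within 2 SD, cut at about -4.2 in these data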;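 note: channel flux triggered by added potassium and thallium sulfate stimulus; B-score of peak minus minimum fluorescence over baseline after thallium stimulus; more negative B-score means stronger Kir2.1 block with less thallium influx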
KCNQ1 pot = potentiators or activators of KCNQ1 channel, primary screen, cell-based, thallium flux, high-throughput | AID 2648, 2010 | CHO-K1 KCNQ1, thallium flux FluxOR fluorescence; active compounds read high | 310,000 compounds, 0.35% hits | B-score at 10 µM | Potassium voltage-gated channel subfamily KQT member 1 (Homo sapiens), P51787;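 active = fluorescence ratio B-score, a plate-corrected score, at least three library SD, with initial intensity B-score within 5 SD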
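Assay system: CHO-K1 cells stably expressing KCNQ1. Medium: assay buffer for compound exposure, DMSO matched across wells. Timing: 37 °C overnight plating, 90-min dark dye load, 20-min compound pretreatment. Signal: kinetic FluxOR fluorescence, 10 s baseline plus 110 s post-stimulus.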
KCNQ1 inh = inhibitors of human KCNQ1 channel, primary screen, cell-based, thallium flux, high-throughput | CHO-K1 KCNQ1, FluxOR thallium flux fluorescence; active compounds read high | 310,000 compounds, 1.3% hits | B-score at 10 µM | AID 2642, 2010;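 active = compounds whose thallium flux B-score, printed positive for inhibition, exceeds three library SD while starting fluorescence stays within three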;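 note: channel opened by potassium depolarization with thallium stimulus after 20 min compound exposure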
hERG protect = hERG rescue from dofetilide block, primary screen, cell-based, CHO-hERG, FluxOR thallium flux, dofetilide IC70. Voltage-gated inwardly rectifying potassium channel KCNH2 (Homo sapiens), Q12809. activation (rescue from dofetilide block), less the hit threshold, % at 10 µM. dofetilide IC70 present. 310,000 compounds, 0.51% hits;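 active = activation above the mean of controls blocked by dofetilide plus 5 SD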;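 note: thallium influx through hERG after potassium depolarization seen as dye fluorescence rise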
KCNK9 block conf = KCNK9 potassium channel inhibitors, confirmation, HEK293 cells, thallium flux, duplicate; shares compounds with KCNK9 inh; AID 492992, 2010; 4,900 compounds, 43% hits; inhibition, % at 10 µM; FluxOR thallium flux fluorescence;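 active = thallium signal inhibited by more than 5 SD of the compound-free buffer control wells, on both duplicate plates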
Kir21 sel = mouse Kir2.1 channel inhibition, confirmation, selectivity assay for KCNK9 modulator project, cell-based, HEK293, thallium flux; shares compounds with KCNK9 inh; Kir2.1 cells, FluxOR thallium flux fluorescence; inhibition, % at 10 µM; 4,900 compounds, 4% hits;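 active = thallium signal drop more than 5 SD beyond the mean of the no-compound control wells, seen in both duplicate plates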;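 note: signal is fluorescence rise after thallium addition divided by baseline fluorescence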
HEK293 Tl ctr = thallium flux in non-induced HEK293 cells, confirmation, counter-screen for KCNK9 inhibitor project, cell-based, second counter screen, non-induced KCNK9-HEK293. inhibition, % at 10 µM. 4,900 compounds, 40% hits. FluxOR thallium flux. shares compounds with KCNK9 inh;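 active = thallium signal drop beyond 5 SD of the untreated control mean, on both duplicate plates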
Large screens that a line does not name were inactive (follow-up assays come after a bar, where shown). Hits are enriched below; roughly 3.7% of the tested compounds scored in any of these assays.

CCN(CC)c1ccc(/C=N/N2CCN(Cc3ccccc3)CC2)cc1	none | KCNK9 block conf inactive | Kir21 sel inactive | HEK293 Tl ctr inactive
CN(c1ccccc1)S(=O)(=O)c1cccc(C(=O)OCC(=O)NCc2ccccc2)c1	none (no result: KCNK9 inh, Kir21 block, KCNQ1 pot, KCNQ1 inh, hERG protect)
CCOC(=O)COc1ccccc1C1Nc2ccccc2C(=O)N1c1cccc(Cl)c1 (stereo unspecified)	KCNK3 block -11, KCNK9 inh -14 | KCNK9 block conf 62% | Kir21 sel inactive | HEK293 Tl ctr 34%
CC(=O)Nc1ccc(NC(=S)Nc2ccccc2)cc1	none
Cc1nn(Cc2ccccc2)c(C)c1C(=O)OCC(=O)c1cc(C)n(CC(F)(F)F)c1C	none | KCNK9 block conf inactive | Kir21 sel inactive | HEK293 Tl ctr inactive
Cc1onc(-c2ccccc2Cl)c1C(=O)Nc1cccc2cccnc12	KCNK9 inh -13, KCNQ1 inh 6 | KCNK9 block conf 47% | Kir21 sel inactive | HEK293 Tl ctr 45%
COc1ccccc1/C=C/C(=O)OCC(=O)NCc1ccc2c(c1)OCO2	none (no result: KCNK9 inh, Kir21 block, KCNQ1 pot, KCNQ1 inh, hERG protect)
Cc1ccc(C)c(OCC(=O)N(Cc2nnc(-c3ccccc3Cl)o2)C2CC2)c1	none | KCNK9 block conf inactive | Kir21 sel inactive | HEK293 Tl ctr inactive
CCOc1ccc(C2=C(C=Nc3c(C)n(C)n(-c4ccccc4)c3=O)C(c3ccc(F)cc3)c3ccccc3O2)cc1 (stereo unspecified)	none | KCNK9 block conf inactive | Kir21 sel inactive | HEK293 Tl ctr inactive
COc1ccc2c(c1)/C(=N/OC(=O)c1cccs1)CCC2	KCNK9 inh -12 | KCNK9 block conf inactive | Kir21 sel inactive | HEK293 Tl ctr inactive
CCOc1ccc(N(CC(=O)NCc2ccccc2Cl)S(=O)(=O)c2c(C)noc2C)cc1	none
COc1cc(/C=C2\SC(N)=NC2=O)ccc1OCC(=O)Nc1ccccc1C	none (no result: KCNK9 inh, Kir21 block, KCNQ1 pot, KCNQ1 inh, hERG protect)
Cc1ccc(-c2noc(CC(=O)c3ccc([N+](=O)[O-])cc3)n2)cc1	none (no result: KCNK9 inh, Kir21 block, KCNQ1 pot, KCNQ1 inh, hERG protect)
COc1cc(C2Nc3ccccc3C(=O)N2c2ccc(Cl)cc2)c(Cl)cc1OCC(=O)O (stereo unspecified)	none
CC(C)C[C@@H](CN=[N+]=[N-])N1CCN(C)CCC1=O	none
CC1Cc2ccccc2N1C(=O)CCn1cccn1 (stereo unspecified)	none
COc1cc(NC(=O)c2ccccc2)c(OC)cc1NC(=O)CN1CCOCC1	none
COc1ccc(N=C2SC(CC(=O)Nc3ccccc3OC)C(=O)N2Cc2ccco2)cc1 (stereo unspecified)	none | KCNK9 block conf inactive | Kir21 sel inactive | HEK293 Tl ctr inactive
CCc1ccc(CN(C)C(=O)CCc2nc3ccccc3n(-c3ccc(OC)cc3)c2=O)cc1	none | KCNK9 block conf inactive | Kir21 sel inactive | HEK293 Tl ctr 25.0%
O=C(c1ccccc1Sc1ccccc1[N+](=O)[O-])N1CCCCC1	none | KCNK9 block conf inactive | Kir21 sel inactive | HEK293 Tl ctr inactive
CN1CCN(C(=O)CCCN2C(=O)/C(=C/c3cccc(Br)c3)SC2=S)CC1	none | KCNK9 block conf inactive | Kir21 sel inactive | HEK293 Tl ctr inactive
Cn1cc(CN2CCN(c3ccccc3)CC2)c2ccccc21	none | KCNK9 block conf inactive | Kir21 sel inactive | HEK293 Tl ctr inactive
O=C(NCc1ccccc1)c1onc(CSc2ccccc2)c1C(=O)NCc1ccccc1	none | KCNK9 block conf inactive | Kir21 sel inactive | HEK293 Tl ctr inactive
CCCCn1c(NS(=O)(=O)c2ccc(C)cc2)c(S(=O)(=O)c2ccccc2)c2nc3ccccc3nc21	KCNQ1 pot 9 | KCNK9 block conf inactive | Kir21 sel inactive | HEK293 Tl ctr inactive
CC(=O)c1cnn(-c2nc3c(C)cccc3s2)c1C	none | KCNK9 block conf inactive | Kir21 sel inactive | HEK293 Tl ctr inactive
CC(C)CS(=O)(=O)C1=NN2C(=N)/C(=C\c3ccc(OC(=O)c4ccco4)cc3)C(=O)N=C2S1	none | KCNK9 block conf inactive | Kir21 sel inactive | HEK293 Tl ctr inactive
OCCN1CCN(CC(O)COc2ccc(Cl)cc2)CC1 (stereo unspecified)	none
COc1ccccc1N1CCN(CCN2C(=O)CC(=C3c4ccccc4-c4ccccc43)C2=O)CC1	none (no result: KCNK3 block) | KCNK9 block conf inactive | Kir21 sel inactive | HEK293 Tl ctr inactive
COc1ccc(NC(=O)CSc2nnc(C3CCCCC3)n2-c2ccccc2)cc1	none | KCNK9 block conf inactive | Kir21 sel inactive | HEK293 Tl ctr inactive
CCOc1cc(N2CCOCC2)c(OCC)cc1NC(=O)CN1C(=O)N(C)C2(CCCCC2)C1=O	none (no result: KCNK9 inh, Kir21 block, KCNQ1 pot, KCNQ1 inh, hERG protect)
CC1(c2ccc(OCC#N)cc2)C=C(c2ccc(OCC#N)cc2)n2nc(C(F)(F)F)nc2N1 (stereo unspecified)	KCNK9 inh -9.23 | KCNK9 block conf 43.0% | Kir21 sel inactive | HEK293 Tl ctr 44.0%
Cc1ccc(C(=O)Nc2ccc(Cc3ccncc3)cc2)cc1[N+](=O)[O-]	none | KCNK9 block conf inactive | Kir21 sel inactive | HEK293 Tl ctr inactive
O=C(COC(=O)CCNS(=O)(=O)c1cccc(C(F)(F)F)c1)NC(=O)NC1CCCCC1	KCNK9 inh -14.5 | KCNK9 block conf 61.0% | Kir21 sel inactive | HEK293 Tl ctr 31.0%
O=C(Nc1cccc(Cl)c1)C1C2CCC3C(CCC21)C3(Cl)Cl (stereo unspecified)	none | KCNK9 block conf inactive | Kir21 sel inactive | HEK293 Tl ctr inactive
COCCCNC(=O)C[C@H]1C[C@H](C(=O)N(C(C)C)C(C)C)[C@@]2(C)c3[nH]c4ccc(Cl)cc4c3CCN2C1=O	none (no result: KCNK9 inh, Kir21 block, KCNQ1 pot, KCNQ1 inh, hERG protect)
CC(=O)CCC1C2C(O)C(C(C)C)C(OC(=O)/C=C/c3ccccc3)CC12C (stereo unspecified)	none | KCNK9 block conf inactive | Kir21 sel inactive | HEK293 Tl ctr inactive
O=C(/C=C/c1ccc(-c2ccccc2[N+](=O)[O-])o1)c1ccco1	KCNK9 inh -12 | KCNK9 block conf 56% | Kir21 sel inactive | HEK293 Tl ctr 25%
COc1ccc(C)cc1S(=O)(=O)N(CC(=O)NCc1ccc(Cl)cc1)Cc1ccccc1	KCNK9 inh -10 | KCNK9 block conf inactive | Kir21 sel inactive | HEK293 Tl ctr 40%
CC(C)c1nc(=S)c2ccccc2[nH]1	none
COc1cc(-c2nc(-c3ccccc3)c(-c3cccs3)[nH]2)cc(OC)c1O	KCNK9 inh -10 | KCNK9 block conf 51% | Kir21 sel inactive | HEK293 Tl ctr inactive
CCN1c2ccccc2S(=O)(=O)c2ccccc21	none
CCOC(=O)c1cccnc1SCC(=O)N(CC)c1cccc(C)c1	none | KCNK9 block conf inactive | Kir21 sel inactive | HEK293 Tl ctr inactive
CCOC(=O)N1CCN(Cc2nc3cc(NC(=O)CC(C)C)ccc3n2CC)CC1	none
CCN(CC)S(=O)(=O)c1ccc(C(=O)NCC(=O)NCCCc2ccccc2)cc1	none

Compound activity as filed in PubChem BioAssay.
